Experimental data collected from several papers.
SMARCA2 bromodomain: SWI/SNF-related matrix-associated actin-dependent regulator of chromatin subfamily A member 2, bromodomain (SMARCA2, Homo sapiens, UniProt P51531)
HSP90B1: Endoplasmin (HSP90B1, Canis lupus familiaris, UniProt P41148)
MTOR: Serine/threonine-protein kinase mTOR (MTOR, Homo sapiens, UniProt P42345)

`Cc1ncsc1-c1ccc(CNC(=O)[C@@H]2C[C@@H](O)CN2C(=O)[C@@H](NC(=O)C2(F)CC2)C(C)(C)C)c(OCCOc2ccc(CN3CCN(c4cc(-c5ccccc5O)nnc4N)CC3)cc2)c1` gave a Kd of 1.8 µM (SMARCA2 bromodomain; binding, SPR).
The Kd of `N=c1ccc2c(-c3ccc(C(=O)NCCCCCCn4cc(CCCC(=O)Nc5nc6ccc(Cl)cc6c6nc(-c7ccco7)nn56)nn4)cc3C(=O)O)c3ccc(N)c(S(=O)(=O)O)c3oc-2c1S(=O)(=O)O` is reported as 0.00515 µM (Adenosine receptor A3 (ADORA3, Homo sapiens, UniProt P0DMS8); binding, flow cytometry).
The Kd of `Cc1cc2nc3c(=O)[nH]c(=O)nc-3n(C[C@H](O)[C@H](O)[C@H](O)COP(=O)(O)OP(=O)(O)OC[C@H]3O[C@@H](n4cnc5c(N)ncnc54)[C@H](O)[C@@H]3O)c2cc1C` is reported as 0.007 µM (DAZ-associated protein 1 (Homo sapiens, UniProt Q96EP5); binding; lysate).
`COCCOCCc1c(C)c2cc(OC)c(O)c(C=O)c2oc1=O` gave a Kd of 0.84 µM (Serine/threonine-protein kinase/endoribonuclease IRE1 (Mus musculus, UniProt Q9EQY0, N772Y); binding).
For `COC(=O)c1c(O)cc(O)c(Cl)c1CCC(=O)Nc1ccc(Br)cc1`, the Kd was 1.5 µM (HSP90B1; ligand displacement, FP).
For `C=CC(=O)N1CCC(C(=O)N(C)CC(=O)N2CCN(c3nc(-c4cnc(N)nc4C(F)F)nc(N4CCOCC4)n3)CC2)CC1`, the Kd was 0.026 µM (MTOR; binding, competition with immobilised ligand).
`COC(=O)c1c(O)cc(O)c(Cl)c1CCC(=O)Nc1ccccc1Cl` gave a Kd of 1.85 µM (HSP90B1; ligand displacement, FP).
`C=CC(=O)N1CCC(C(=O)NCC(=O)N2CCN(c3nc(-c4cnc(N)nc4C(F)F)nc(N4CCOCC4)n3)CC2)CC1` gave a Kd of 0.032 µM (MTOR; binding, competition with immobilised ligand).
`COC(=O)c1c(O)cc(O)c(Cl)c1CCC(=O)Nc1ccccn1` has a Kd of 0.82 µM (HSP90B1; ligand displacement, FP).
With `CC(=O)N[C@H]1[C@H](O[C@H]2[C@H](O)[C@@H](NC(C)=O)C(O)O[C@@H]2CO)O[C@H](CO)[C@@H](O[C@@H]2O[C@H](CO)[C@@H](O)[C@H](O)[C@H]2NC(C)=O)[C@@H]1O` (some centres unmarked) the Kd was 3100 µM (Chitotriosidase-1 (Homo sapiens, UniProt Q13231); binding).
For `COC(=O)c1c(O)cc(O)c(Cl)c1CCC(=O)Nc1nncs1`, the Kd was 1.54 µM (HSP90B1; ligand displacement, FP).
`c1cncc(-c2cccc(Nc3nccc(NC4CCCCC4)n3)c2)c1` gave a Kd of 0.35 µM (Non-receptor tyrosine-protein kinase TYK2, JH1 (TYK2, Homo sapiens, UniProt P29597); binding, competition with immobilised ligand).
The Kd of `COc1cc2c(Nc3ccc(NC(=O)c4ccccc4)cc3)ncnc2cc1OCCCN1CCOCC1` is reported as > 10 µM (Epidermal growth factor receptor (EGFR, Homo sapiens, UniProt P00533); binding).
With `O=C1OC2(c3ccc(O)cc3Oc3cc(O)ccc32)c2ccccc21` the Kd was 3.8 µM (Lysozyme C (LYZ, Gallus gallus, UniProt P00698); binding, fluorescence).
For `CC(C)Nc1ccnc(Nc2cccc(-c3cccnc3)c2)n1`, the Kd was 0.21 µM (Non-receptor tyrosine-protein kinase TYK2, JH2 (TYK2, Homo sapiens, UniProt P29597); binding, competition with immobilised ligand).
For `CCC(=O)N1CCC(C(=O)N(C)CC(=O)N2CCN(c3nc(-c4cnc(N)nc4C(F)F)nc(N4CCOCC4)n3)CC2)CC1`, the Kd was 0.054 µM (MTOR; binding, competition with immobilised ligand).
The Kd of `Cc1ncsc1-c1ccc(CNC(=O)[C@@H]2C[C@H](O)CN2C(=O)[C@@H](NC(=O)C2(F)CC2)C(C)(C)C)c(OCCc2ccc(CN3CCN(c4cc(-c5ccccc5O)nnc4N)CC3)cc2)c1` is reported as 1.2 µM (SMARCA2 bromodomain; binding, SPR).
